ChEMBL document CHEMBL1138592, “Pyridopyrimidine based cannabinoid-1 receptor inverse agonists: Synthesis and biological evaluation” (Bioorg Med Chem Lett, 2009)

Assays:
Rattus norvegicus [1] = experiment: Antiobesity activity in high fat diet-induced obese Sprague-Dawley rat model assessed as suppression of food intake at 10 mg/kg, po after 18 hrs; type: functional
Rattus norvegicus [2] = experiment: Antiobesity activity in high fat diet-induced obese Sprague-Dawley rat model assessed as change in overnight body weight at 10 mg/kg, po after 18 hrs; type: functional
Cannabinoid receptor 1 = Cannabinoid receptor 1 (Homo sapiens, UniProt P21554); experiment: Inverse agonist activity at human cannabinoid CB1R expressed in CHO cells assessed as effect on cAMP accumulation; type: functional, cell-based
Cannabinoid receptor 1, sequence (P21554 whole entry): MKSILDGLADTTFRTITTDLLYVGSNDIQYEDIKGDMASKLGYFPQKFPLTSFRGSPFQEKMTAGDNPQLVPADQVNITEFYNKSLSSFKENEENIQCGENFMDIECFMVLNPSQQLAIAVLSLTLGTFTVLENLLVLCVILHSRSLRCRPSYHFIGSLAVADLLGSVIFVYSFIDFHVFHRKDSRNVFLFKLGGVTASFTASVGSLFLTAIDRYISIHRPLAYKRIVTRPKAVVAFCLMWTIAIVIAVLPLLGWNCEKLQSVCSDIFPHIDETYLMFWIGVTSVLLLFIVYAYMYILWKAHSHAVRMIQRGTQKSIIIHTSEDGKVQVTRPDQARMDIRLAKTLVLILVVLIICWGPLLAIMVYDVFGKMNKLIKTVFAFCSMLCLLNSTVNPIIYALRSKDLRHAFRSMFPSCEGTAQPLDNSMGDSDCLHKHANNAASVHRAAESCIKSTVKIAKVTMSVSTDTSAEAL

Cannabinoid receptor 2 = Cannabinoid receptor 2 (Homo sapiens, UniProt P34972); experiment: Binding affinity to human cannabinoid CB2R expressed in CHO cells; type: cell-based
Cannabinoid receptor 2, sequence (P34972 whole entry): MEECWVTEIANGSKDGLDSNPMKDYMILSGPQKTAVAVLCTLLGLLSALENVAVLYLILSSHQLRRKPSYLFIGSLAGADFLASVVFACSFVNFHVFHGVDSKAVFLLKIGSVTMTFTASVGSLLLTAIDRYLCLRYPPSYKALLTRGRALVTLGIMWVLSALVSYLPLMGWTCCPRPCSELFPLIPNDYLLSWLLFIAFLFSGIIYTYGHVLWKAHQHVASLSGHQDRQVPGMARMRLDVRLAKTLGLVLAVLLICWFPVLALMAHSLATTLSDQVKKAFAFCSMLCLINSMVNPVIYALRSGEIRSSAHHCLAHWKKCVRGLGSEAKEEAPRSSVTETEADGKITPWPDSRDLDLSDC

[3] = Ratio of drug level in brain to plasma in rat after 4 hrs; type: ADME; details: brain and plasma
[4] = Bioavailability in rat; type: ADME, organism-based; details: in vivo
[5] = Half life in rat; type: ADME, organism-based; details: in vivo
[6] = Plasma clearance in rat; type: ADME, organism-based
[7] = Ratio of drug level in brain to plasma in rat after 0.25 hrs; type: ADME; details: brain and plasma
Rattus norvegicus [8] = experiment: Antiobesity activity in high fat diet-induced obese Sprague-Dawley rat model assessed as suppression of food intake at 3 mg/kg, po after 18 hrs of last dose relative to control; type: functional
Rattus norvegicus [9] = experiment: Antiobesity activity in high fat diet-induced obese Sprague-Dawley rat model assessed as change in body weight at 3 mg/kg, po after 18 hrs of last dose relative to control; type: functional
[10] = Bioavailability in dog; type: ADME, organism-based, Canis lupus familiaris; details: in vivo
[11] = Half life in dog; type: ADME, organism-based, Canis lupus familiaris; details: in vivo
[12] = Plasma clearance in dog; type: ADME, organism-based, Canis lupus familiaris
[13] = Plasma clearance in monkey; type: ADME, organism-based, Macaca mulatta; details: rhesus monkey
Outline: (§1)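 Pharmacokinetic study in rhesus macaque. Reported parameters are bioavailability F (%), half-life T1/2 (h) and plasma clearance Clp (mL/min/kg).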

[14] = Half life in monkey; type: ADME, organism-based, Macaca mulatta; details: rhesus monkey, in vivo; outline: as §1
[15] = Bioavailability in monkey; type: ADME, organism-based, Macaca mulatta; details: rhesus monkey, in vivo; outline: as §1
Rattus norvegicus [16] = experiment: Antiobesity activity in diet-induced obese Sprague-Dawley rat model assessed as suppression of overnight food intake at 3 mg/kg, po administered 1 hr before dark cycle for 14 days measured after […] of last dose; type: functional
Rattus norvegicus [17] = experiment: Antiobesity activity in diet-induced obese Sprague-Dawley rat model assessed as suppression of overnight body weight change at 3 mg/kg, po administered 1 hr before dark cycle for 14 days measured after 18 hrs of last dose; type: functional

`N#Cc1cc(-c2ccc(Cl)cc2)c(-c2ccc(Cl)cc2Cl)nc1Oc1ccc(F)c(F)c1` showed an Activity (Rattus norvegicus [1]) of 48% and an Activity (Rattus norvegicus [2]) of -8 g.

Work on `CC(C)c1nc(N)c2cc(-c3ccc(Cl)cc3)c(-c3ccccc3Cl)nc2n1` yielded an IC50 (Cannabinoid receptor 1) of 190 nM and an IC50 (Cannabinoid receptor 2) of over 2000 nM.

With `Cc1nc(O)c2cc(-c3ccc(Cl)cc3)c(-c3ccccc3Cl)nc2n1` the IC50 (Cannabinoid receptor 1) was 2500 nM and the IC50 (Cannabinoid receptor 2) was over 2000 nM.

Compound `CCN(CC)C(=O)c1nc(NC(C)C)c2cc(-c3ccc(Cl)cc3)c(-c3ccccc3Cl)nc2n1` has an IC50 (Cannabinoid receptor 1) of 150 nM and an IC50 (Cannabinoid receptor 2) of 12000 nM.

`CC(C)c1nc(OCc2ncon2)c2cc(-c3ccc(Cl)cc3)c(-c3ccccc3Cl)nc2n1` showed an IC50 (Cannabinoid receptor 1) of 1.1 nM and an IC50 (Cannabinoid receptor 2) of 6300 nM.

With `CC(C)c1nc2nc(-c3ccccc3Cl)c(-c3ccc(Cl)cc3)cc2c(=O)n1Cc1ncon1` the IC50 (Cannabinoid receptor 1) was 82 nM and the IC50 (Cannabinoid receptor 2) was 9800 nM.

For `CN(C)c1nc(C(C)(C)C)nc2nc(-c3ccccc3Cl)c(-c3ccc(Cl)cc3)cc12`, the IC50 (Cannabinoid receptor 1) was 8.5 nM and the IC50 (Cannabinoid receptor 2) was 1800 nM.

In the case of `CC(C)(C)c1nc2nc(-c3ccccc3Cl)c(-c3ccc(Cl)cc3)cc2c(=O)[nH]1`, the IC50 (Cannabinoid receptor 1) is reported as 7.4 nM and the IC50 (Cannabinoid receptor 2) is reported as 8600 nM.

Compound `CC(C)(C)c1nc(N)c2cc(-c3ccc(Cl)cc3)c(-c3ccccc3Cl)nc2n1` has an IC50 (Cannabinoid receptor 1) of 40 nM and an IC50 (Cannabinoid receptor 2) of 4900 nM.

`CC(C)(C)c1nc(N2CCNCC2)c2cc(-c3ccc(Cl)cc3)c(-c3ccccc3Cl)nc2n1` showed an IC50 (Cannabinoid receptor 1) of 1.9 nM and an IC50 (Cannabinoid receptor 2) of 1800 nM.

`CCN(CC)c1nc(C(C)(C)C)nc2nc(-c3ccccc3Cl)c(-c3ccc(Cl)cc3)cc12` gave an IC50 (Cannabinoid receptor 1) of 2.2 nM and an IC50 (Cannabinoid receptor 2) of 2700 nM.

Compound `CC(C)(C)c1nc2nc(-c3ccccc3Cl)c(-c3ccc(Cl)cc3)cc2c2n[nH]c(=O)n12` has a Kp at 4 h [3] of 0.59, an IC50 (Cannabinoid receptor 1) of 1.9 nM and an IC50 (Cannabinoid receptor 2) of 3800 nM. The bioavailability [4] was 33%, the half-life [5] was 5.6 h and the clearance [6] was 12 mL/min/kg. For the same compound, the Kp at 0.25 h [7] was 0.14, the Activity (Rattus norvegicus [8]) was 50% and the Activity (Rattus norvegicus [9]) was -9 g.

For `CC(C)(C)c1nc(N)c2cc(-c3ccc(Cl)cc3)c(-c3ccc(Cl)cc3Cl)nc2n1`, the IC50 (Cannabinoid receptor 2) was 5200 nM.

Work on `Nc1nc(-c2ccc(Cl)cc2)nc2nc(-c3ccccc3Cl)c(-c3ccc(Cl)cc3)cc12` yielded an IC50 (Cannabinoid receptor 1) of 16 nM and an IC50 (Cannabinoid receptor 2) of over 2000 nM.

In the case of `CC(C)(C)c1nc2nc(-c3ccccc3Cl)c(-c3cccc(Cl)c3)cc2c2n[nH]c(=O)n12`, the IC50 (Cannabinoid receptor 1) is reported as 34 nM and the IC50 (Cannabinoid receptor 2) is reported as 2700 nM.

Compound `CC(C)(C)c1nc2nc(-c3ccc(C#N)cc3Cl)c(-c3ccc(Cl)cc3)cc2c2n[nH]c(=O)n12` has an IC50 (Cannabinoid receptor 2) of 19000 nM.

For `CC(C)(C)c1nc2nc(-c3ccccc3C#N)c(-c3ccc(Cl)cc3)cc2c2n[nH]c(=O)n12`, the IC50 (Cannabinoid receptor 1) was 3.2 nM, the IC50 (Cannabinoid receptor 2) was 2400 nM and the Activity (Rattus norvegicus [8]) was 25%. It also gave an Activity (Rattus norvegicus [9]) of -2 g.

Work on `COc1ccc(-c2cc3c(nc2-c2ccccc2Cl)nc(C(C)(C)C)n2c(=O)[nH]nc32)cc1` yielded an IC50 (Cannabinoid receptor 1) of 3 nM and an IC50 (Cannabinoid receptor 2) of 891 nM.

In the case of `CC(C)(C)c1nc2nc(-c3ccccc3Cl)c(-c3ccc(C(F)(F)F)cc3)cc2c2n[nH]c(=O)n12`, the IC50 (Cannabinoid receptor 1) is reported as 1.1 nM and the IC50 (Cannabinoid receptor 2) is reported as 9200 nM.

Work on `CN(C)c1ccc(-c2cc3c(nc2-c2ccccc2Cl)nc(C(C)(C)C)n2c(=O)[nH]nc32)cc1` yielded an IC50 (Cannabinoid receptor 1) of 28 nM and an IC50 (Cannabinoid receptor 2) of 770 nM.

With `CC(C)(C)c1nc2nc(-c3ccccc3Cl)c(-c3cnccc3C#N)cc2c2n[nH]c(=O)n12` the IC50 (Cannabinoid receptor 1) was 100 nM and the IC50 (Cannabinoid receptor 2) was 18000 nM.

`CC(C)(C)c1nc2nc(-c3ccccc3Cl)c(-c3ccc(Cl)cc3)cc2c2nncn12` gave an IC50 (Cannabinoid receptor 1) of 8 nM and an IC50 (Cannabinoid receptor 2) of 3400 nM.

With `O=c1[nH]c(-c2ccc(Cl)cc2)nc2nc(-c3ccccc3Cl)c(-c3ccc(Cl)cc3)cc12` the IC50 (Cannabinoid receptor 1) was 59 nM and the IC50 (Cannabinoid receptor 2) was over 2000 nM.

With `CC(C)c1nc2nc(-c3ccccc3Cl)c(-c3ccc(Cl)cc3)cc2c(=O)[nH]1` the IC50 (Cannabinoid receptor 1) was 130 nM and the IC50 (Cannabinoid receptor 2) was 7300 nM.

`CC(C)Nc1nc(C(C)(C)C)nc2nc(-c3ccccc3Cl)c(-c3ccc(Cl)cc3)cc12` showed an IC50 (Cannabinoid receptor 1) of 4.1 nM and an IC50 (Cannabinoid receptor 2) of over 2000 nM.

`Cc1nc(N)c2cc(-c3ccc(Cl)cc3)c(-c3ccccc3Cl)nc2n1` showed an IC50 (Cannabinoid receptor 1) of 1500 nM and an IC50 (Cannabinoid receptor 2) of 1100 nM.

In the case of `CC(C)(C)c1nc(-c2ccc(F)cc2)c2cc(-c3ccc(Cl)cc3)c(-c3ccccc3Cl)nc2n1`, the IC50 (Cannabinoid receptor 1) is reported as 0.63 nM and the IC50 (Cannabinoid receptor 2) is reported as 9830 nM.

`CC(C)(C)c1nc2nc(-c3ccccc3Cl)c(-c3ccc(C#N)cc3)cc2c2n[nH]c(=O)n12` showed an IC50 (Cannabinoid receptor 1) of 5.9 nM, an IC50 (Cannabinoid receptor 2) of 18000 nM and a bioavailability [4] of 53%. It also gave a half-life [5] of 3.5 h, a clearance [6] of 4 mL/min/kg and a bioavailability [10] of 2.1%. For the same compound, the half-life [11] was 7.4 h, the clearance [12] was 24 mL/min/kg and the clearance [13] was 5.3 mL/min/kg. For the same compound, the half-life [14] was 9.9 h, the bioavailability [15] was 9.7% and the Activity (Rattus norvegicus [8]) was 36%. It also gave an Activity (Rattus norvegicus [9]) of -5 g.

With `CC(=O)c1ccc(-c2cc3c(nc2-c2ccccc2Cl)nc(C(C)(C)C)n2c(=O)[nH]nc32)cc1` the IC50 (Cannabinoid receptor 2) was 5800 nM.

Compound `CC(C)(C)c1nc2nc(-c3ccc(Cl)cc3Cl)c(-c3ccc(Cl)cc3)cc2c(=O)[nH]1` has an IC50 (Cannabinoid receptor 1) of 6 nM, an IC50 (Cannabinoid receptor 2) of 5500 nM and an Activity (Rattus norvegicus [8]) of 21%. The Activity (Rattus norvegicus [9]) was 1 g.

In the case of `COc1nc(C(C)(C)C)nc2nc(-c3ccccc3Cl)c(-c3ccc(Cl)cc3)cc12`, the IC50 (Cannabinoid receptor 1) is reported as 7.5 nM and the IC50 (Cannabinoid receptor 2) is reported as 8400 nM.

`CC(C)(C)Nc1nc(C(C)(C)C)nc2nc(-c3ccccc3Cl)c(-c3ccc(Cl)cc3)cc12` gave an IC50 (Cannabinoid receptor 1) of 2.7 nM and an IC50 (Cannabinoid receptor 2) of over 2000 nM.

`CC(C)(C)c1nc(NCC(F)(F)CO)c2cc(-c3ccc(Cl)cc3)c(-c3ccccc3Cl)nc2n1` showed an IC50 (Cannabinoid receptor 1) of 9.5 nM, an IC50 (Cannabinoid receptor 2) of over 2000 nM and an Activity (Rattus norvegicus [8]) of 39%. The Activity (Rattus norvegicus [9]) was -4 g.

For `CC(=O)Nc1c(C(C)=O)c(=O)n(C)c2nc(-c3ccc(Cl)cc3Cl)c(-c3ccc(Cl)cc3)cc12` [NAPHTHYRIDINONE], the half-life [5] was over 8 h, the Kp at 0.25 h [7] was 0.9 and the Activity (Rattus norvegicus [8]) was 68%. It also gave an Activity (Rattus norvegicus [9]) of -4 g.

For `C[C@H](NC(=O)C(C)(C)Oc1ccc(C(F)(F)F)cn1)[C@@H](Cc1ccc(Cl)cc1)c1cccc(C#N)c1` [TARANABANT], the Activity (Rattus norvegicus [16]) was 49% and the Activity (Rattus norvegicus [17]) was -10 g.
